Here are results for four substances from article PMC2729689 (Hypertension, 2009).

The target of series [1] is GC-C (GC-C-expressing T84 cell line) (Homo sapiens, UniProt P25092). The series is described as follows: T84 cell-based cyclic GMP bioassay. An outline of the steps:
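Test peptide diluted into bioassay medium (1 mM IBMX, 137 mM NaCl, 5.4 mM KCl, 1.3 mM CaCl2, 1.0 mM MgSO4, 4.2 mM NaHCO3, phosphates, phenol red, 10 mM HEPES), pH readjusted to 7.0 if required, then applied to T84 cells for 30 min. Cells lysed; cyclic GMP measured by radioimmunoassay. Concentration-response data fitted with the log(agonist) vs response equation.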

Series [2] deals with anesthetized rats (male Sprague Dawley). Put plainly: Urinary sodium excretion. In kind it is in vivo, rat.
For series [3] the following is noted: rat, mouse, and opossum forms; 37° C and neutral pH; cited from earlier work.
Series [4] concerns kidney. Conditions: cited from earlier work.
The subject of series [5] is chymotrypsin-like activity in the kidney. Conditions: cited from earlier work.
Series [6] has as its system GC-C knockout mouse intestine. The following applies: cited from earlier work.
Series [7] concerns GC-C knockout mouse kidneys. The following applies: cited from earlier work.

“Also recorded” adds a separate entry of the source. Where no end group is shown, it is not given here.

Sequence of GC-C (GC-C-expressing T84 cell line) (P25092 24-1073): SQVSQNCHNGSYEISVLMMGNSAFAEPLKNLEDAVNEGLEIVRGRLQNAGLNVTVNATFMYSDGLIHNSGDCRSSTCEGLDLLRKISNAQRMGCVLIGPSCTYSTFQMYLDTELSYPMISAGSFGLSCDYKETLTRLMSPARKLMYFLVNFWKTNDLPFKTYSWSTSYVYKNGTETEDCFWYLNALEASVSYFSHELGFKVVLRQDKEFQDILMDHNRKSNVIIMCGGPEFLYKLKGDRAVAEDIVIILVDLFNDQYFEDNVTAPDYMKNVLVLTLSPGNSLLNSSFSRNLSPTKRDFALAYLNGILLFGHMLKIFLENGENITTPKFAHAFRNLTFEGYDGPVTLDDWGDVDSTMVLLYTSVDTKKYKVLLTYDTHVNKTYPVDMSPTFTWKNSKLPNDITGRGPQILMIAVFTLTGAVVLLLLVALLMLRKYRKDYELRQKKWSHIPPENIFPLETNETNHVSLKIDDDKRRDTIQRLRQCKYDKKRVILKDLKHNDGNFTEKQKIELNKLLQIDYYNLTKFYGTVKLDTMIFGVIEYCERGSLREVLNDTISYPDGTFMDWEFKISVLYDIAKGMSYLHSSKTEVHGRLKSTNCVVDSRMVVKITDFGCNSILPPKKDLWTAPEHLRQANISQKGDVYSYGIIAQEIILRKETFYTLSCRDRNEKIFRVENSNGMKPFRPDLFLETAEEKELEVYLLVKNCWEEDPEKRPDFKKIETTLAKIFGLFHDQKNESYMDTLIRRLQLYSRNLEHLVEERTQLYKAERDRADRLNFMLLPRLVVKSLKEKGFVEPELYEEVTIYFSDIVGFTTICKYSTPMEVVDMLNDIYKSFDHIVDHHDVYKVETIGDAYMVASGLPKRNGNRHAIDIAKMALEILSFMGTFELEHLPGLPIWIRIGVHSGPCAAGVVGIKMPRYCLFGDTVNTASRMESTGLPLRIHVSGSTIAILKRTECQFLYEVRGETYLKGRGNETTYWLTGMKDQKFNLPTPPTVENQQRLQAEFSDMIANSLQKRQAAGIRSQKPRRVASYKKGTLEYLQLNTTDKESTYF

For “CCELCCNPACTGCY (also: bicyclic or more (positions not given here)) [ST-core]”, the “EC50 for cyclic GMP stimulation relative to huUgnA (fold lower)” value in series [1] (T84 cells, no reference or data printed) is given as “about 10 fold”. Further, the “pharmacological profile of GC-C-mediated responses (rank order)” value in series [1] (described as well-established) is given as “ST core > huUgnA >> huUgnB, with all three peptides acting as pure agonists”. The “natriuretic effect compared with huUgnA” value in series [2] (iv infusion, cumulative 3 hour, Figure 6b, words) is “the maximal natriuresis elicited by ST-core was slightly less and the response was shifted to the right; also recorded: right-shifted, but otherwise quite similar to those evoked by huUgnA”. Besides, the “pharmacological profile of the renal responses (rank order)” value in series [2] (rat, in vivo) is reported as “huUgnB ≥ huUgnA ≈ ST core, with physiological antagonism by huUgnA at high concentration”.

“guanylin (PGTCEICAYAACTGC; ends and bridges not checked; cysteine pairing not given here; UniProt Q02747 101-115, looked up) [Gn]”: the “rate of interconversion of the two conformations” value in series [3] is reported as 1–2 cycles per sec. For the same substance, the “kaliuretic activity, Gn versus Ugn” value in series [4] (words) is listed as “more kaliuretic than Ugn”. For the same substance, the “susceptibility to proteolytic digestion” value in series [5] (chymotrypsin-like activity in the kidney) was “susceptible to proteolytic digestion”. For the same substance, the detectability in urine result in series [5] is on record as “undetectable in urine”.

Turning to “rat Ugn: rat form of uroguanylin; A and B forms interconvert rapidly (TDECELCINVACTGC; not fully specified (bridges); ends and bridges not checked; UniProt P70668 92-106, looked up)”, the “secretory response from the intestine” value in series [6] is given as “only small, residual secretory responses”. Moreover, the “natriuretic response from the kidneys” value in series [7] is “apparently full natriuretic responses”.

In the case of “uroguanylin (NDDCELCVNVACTGCL; ends and bridges not checked; cysteine pairing not given here; UniProt Q16661 97-112, looked up) [Ugn]”, the “rate of interconversion of the two conformations” value in series [3] is reported as 1–2 cycles per sec. Further, the “natriuretic, kaliuretic, diuretic effect” value in series [4] (every preparation that has been examined) is “natriuretic, kaliuretic, and diuretic in every preparation that has been examined”. Besides, the “natriuretic potency, Ugn versus Gn” value in series [4] (words) is “a more potent natriuretic factor than Gn”.
